# Experimental data pooled from the literature.
# Each line is one published result; the experiments were not run side by side.
# NT5E: 5'-nucleotidase (NT5E, Homo sapiens, UniProt P21589)
SMILES,target,assay,conditions,endpoint,value
NC/C(=C\F)COc1cccc(Cn2c(=S)[nH]c(=O)c3[nH]cnc32)c1,"Lactoperoxidase (LPO, Bos taurus, UniProt P80025)","enzyme activity, inhibitor",2.5 µM,remaining activity,81.1%
O=C(NS(=O)(=O)c1ccc(C(F)(F)F)cc1)c1cc2ccccc2n1Cc1ccc(Br)c2ccccc12,"Xanthine dehydrogenase/oxidase (XDH, Bos taurus, UniProt P80457)","enzyme activity, inhibitor, absorbance",10 µM,inhibition,17.2%
CCCCC(=O)Nc1ccc(-c2ccc3ncn(CCC)c(=O)c3c2)cn1,"Phosphatidylinositol 4-kinase beta (PI4KB, Homo sapiens, UniProt Q9UBF8)","binding, competition with immobilised ligand",0.5 µM,remaining binding,53%
C1=C/COCc2cc(ccc2OCCN2CCCC2)Nc2nccc(n2)-c2cccc(c2)COC/1,"Cyclin-dependent kinase 13 (CDK13, Homo sapiens, UniProt Q14004)",cell-free assay,0.1 µM,remaining signal,60%
Cc1cc(-c2ccccc2)c(C#N)c(SCC(=O)Nc2nccs2)n1,NT5E,"enzyme activity, inhibitor, HPLC",10 µM,inhibition,91%
COc1ccc2oc(-c3ccc4nc(N)oc4c3)c/c(=N\c3ccccc3NC(=O)CCN)c2c1,"Platelet-derived growth factor receptor alpha (PDGFRA, Homo sapiens, UniProt P16234)",binding,1 µM,remaining binding,103%
N#Cc1c(C(F)(F)F)cc(-c2ccccc2)nc1SCC(=O)Nc1cccnc1,NT5E,"enzyme activity, inhibitor",10 µM,inhibition,40%
CC(=O)ON=C1C=CC(=C(C#N)c2ccccc2)C=C1,"Dual specificity tyrosine-phosphorylation-regulated kinase 1A (Dyrk1a, Rattus norvegicus, UniProt Q63470)","enzyme activity, inhibitor, ADP detection",2 µM,activity vs control,87%
